A selection: hits, their analogues and other compounds. The true share with any hit is near 3%.
ABHD5-PLIN5 inh: blocks binding of human ABHD5 to perilipin-5; Q00G26+Q8WTS1; Split G. princeps luciferase complementation, luminescence, 4 h; inhibition, % at 4 µM; 0.78% of 360,000 active; AID 602281;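 active means inhibition above the mean inhibition across every tested compound plus 3 SD, cut at about 22% in these data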;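 further: 0% = DMSO only wells and the 100% control is not disclosed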
MC4R ag barr: human MC4R agonism via beta-arrestin | U2OS MC4R beta-arrestin complementation, luminescence; percent of melanotan II response, DMSO zero | activation, % at 8.9 µM | 0.98% of 360,000 active | P32245;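 active means activation above a per-plate cutoff, the mean activation of sample wells on that plate plus 3 SD, cut at about 8% in these data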
Target sequence (P32245 whole entry, looked up): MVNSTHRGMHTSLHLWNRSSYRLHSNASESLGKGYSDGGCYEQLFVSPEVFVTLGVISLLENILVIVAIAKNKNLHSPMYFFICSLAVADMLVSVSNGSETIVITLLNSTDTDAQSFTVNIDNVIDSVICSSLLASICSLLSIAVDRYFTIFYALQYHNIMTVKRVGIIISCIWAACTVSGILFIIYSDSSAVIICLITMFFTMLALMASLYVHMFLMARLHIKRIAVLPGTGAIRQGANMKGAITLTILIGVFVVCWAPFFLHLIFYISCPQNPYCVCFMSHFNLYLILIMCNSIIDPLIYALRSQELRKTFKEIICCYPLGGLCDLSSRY
PfG6PD inh: PfG6PD (Plasmodium falciparum) enzyme inhibition | PfGluPho enzyme, NADPH resazurin-diaphorase fluorescence | inhibition, % at 20 µM | 0.78% of 350,000 active;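 active means inhibition reaching at least a set limit at 20 µM in the primary screen, cut at about 59% in these data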;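 further: 0% = DMSO wells with substrate and 100% = DMSO wells lacking glucose-6-phosphate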
MC4R antag cAMP: antagonists of human melanocortin 4 receptor (MC4R). P32245. MC4R-expressing cells, MTII-stimulated cAMP, LANCE TR-FRET. inhibition, % at 6.5 µM. 0.48% of 360,000 active. AID 540295;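 active means inhibition above its plate's cutoff, the mean of tested wells on that plate plus 3 SD, cut at about 29% in these data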;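 further: 0% = Melanotan II alone and 100% = Melanotan II plus saturating MCL0020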
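System – human MC4R-expressing U2OS cells · Also added – Melanotan II · Dosing – one concentration, 6.5 µM nominal · Timing – 30-min compound, 1-h challenge, 1-h detection, room temperature · Measured by – Eu-cAMP/anti-cAMP TR-FRET, emission 671 nm · Replicates – singlicate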
B2AR ag: agonists of human beta-2 adrenergic receptor inducing internalization. Am2.2-beta2AR cells, FAP receptor internalization, flow cytometry. response, % (no concentration beside the values). 0.43% of 340,000 active. AID 504454;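 active means response above a set limit, near 3 SD of response in nonfluorescent compounds, cut at about 42% in these data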
B2AR ag CP1: activates human beta-2 adrenergic receptor | shares compounds with B2AR ag | Am2.2-beta2AR cells, FAP surface receptor, flow cytometry; stronger effect = lower value | percent response (surface receptor), % at 10 µM | 25% of 1,100 active | AID 540358;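 active means surface receptor percent response at or below 58%, roughly 3 SD from nonfluorescent compounds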
FAP fluor counter: fluorescence artifact in beta-2AR agonist FAP counterscreen. Am2.2 cells, FAP fluorogen flow cytometry; stronger effect = lower value. calls only at 10 µM. shares compounds with B2AR ag. AID 588765. 1,100 tested, under 10 active;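 active means percent response below a set limit in fluorescence channel 1 and below 50% in channel 8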
* marks the source's active call; other numbers are inactive results; i = inactive; nt = no result shown.

SMILES	ABHD5-PLIN5 inh	MC4R ag barr	PfG6PD inh	MC4R antag cAMP	B2AR ag	B2AR ag CP1	FAP fluor counter
Cc1nn(Cc2ccc(Cl)cc2)c(C)c1NC(=O)CSc1nc2c(c(C(F)(F)F)n1)CCc1ccccc1-2	3	3	-13	4	3	nt	nt
C[C@@H]1OC(C2CCCCC2)N(C)[C@H]2C[C@H]3c4[nH]c5ccccc5c4CCN3C[C@@H]12 (some centres undefined)	-7	nt	nt	nt	nt	nt	nt
Cc1cc(C(=O)OCC(=O)NC(C)c2ccccc2)c(C)o1 (centres undefined)	1	-2	-3	3	-4	nt	nt
CCOc1ccc(-n2c(SCC(=O)O)nc3sc4c(c3c2=O)CCCC4)cc1	-8	1	-8	4	-1	nt	nt
CCc1ccc(C(=O)N2CCN(c3ccc(NC(=O)c4ccco4)cc3)CC2)cc1	4	-2	7	8	-12	122	i
CC(=O)C1=CCC(c2cccc(Cl)c2)N(S(=O)(=O)c2ccc(C)cc2)C1 (centres undefined)	8	nt	nt	nt	nt	nt	nt
COCCNC(=O)c1onc(CSc2ccccc2)c1C(=O)NCCOC	11	-3	12	4	1	nt	nt
CCC(c1ccccc1)c1nnc(NC(=O)c2ccco2)s1 (centres undefined)	-5	1	-6	6	-11	nt	nt
O=C(O)C1CCCN(S(=O)(=O)c2ccccc2)C1 (centres undefined)	-1	-1	-5	3	6	nt	nt
O=C(OCc1cccc(C(F)(F)F)c1)c1cc(S(=O)(=O)N2CCOCC2)ccc1F	11	-1	13	4	56*	103	i
CCc1ccccc1NC(=O)C1CCN(c2cnccn2)CC1	-3	2	-13	17	-2	nt	nt
COc1ccc(OC)c(S(=O)(=O)Nc2ccc(O)c3ccccc23)c1	-1	-2	37	1	52*	102	i
CCOc1ccc2oc(C(=O)NCC(C)(C)CN(C)C)c(C)c2c1	9	2	-10	12	55*	103	i
Cc1ccc(C(=O)N2CCN(c3ccc(NC(=O)c4ccc(Br)o4)cc3)CC2)cc1	11	-1	6	11	12	120	i
CCN(CC)CCN(Cc1cc2cc3c(cc2[nH]c1=O)OCO3)C(=S)NC	-2	0	1	-5	3	nt	nt
Cc1ccc(C(=O)N2CCC2(C)C(=O)NC(C)C)cc1 (centres undefined)	-2	1	nt	15	nt	nt	nt
CC(=O)c1cccc(NC(=O)c2cccc(N3C(=O)c4ccccc4C3=O)c2)c1	5	-1	-17	9	7	100	i
CC(=O)OCC1=C(C(=O)O)N2C(=O)C(NC(=O)CCn3nc(C)c(Cl)c3C)C2SC1 (centres undefined)	16	-2	0	4	-1	nt	nt
CCCc1ccc(OCc2nc(-c3ccc(NC(=O)c4ccco4)cc3)no2)cc1	-3	5	-18	6	27	42*	i
COc1ccc(C(=O)NNC(=O)c2ccc3ccccc3c2)cc1	-1	-1	6	-5	7	nt	nt
CC(C)(NC(=O)NC(CO)c1ccccc1)c1cccc(C(C)(C)NC(=O)NC(CO)c2ccccc2)c1 (centres undefined)	0	-2	12	-2	-8	110	i
Clc1ccccc1CN1CCc2sccc2C1	-6	-1	14	-2	5	104	i
CCCCCCCCCC1(CC(=O)OCC)SCCN1C(N)=O (centres undefined)	-8	0	11	6	nt	nt	nt
COc1cc([N+](=O)[O-])ccc1NC(=O)CN1C(=O)NC2(CCCCC2C)C1=O (centres undefined)	1	-2	7	6	-3	nt	nt
Sc1ccccc1N=Cc1cccs1	-3	-4	29	-1	nt	nt	nt
SMILES	ABHD5-PLIN5 inh	MC4R ag barr	PfG6PD inh	MC4R antag cAMP	B2AR ag	B2AR ag CP1	FAP fluor counter
CCOC(=O)c1ccc(NC(=O)Nc2ccon2)cc1	-3	-1	14	-24	44*	61	i
CC(=O)Nc1ccc(-c2cn3c(n2)SCC3)cc1	-11	0	7	3	60*	53*	i
O=c1[nH]c(=O)n(C2OC(CO)C(O)C2O)cc1F (centres undefined)	4	0	18	-2	-15	nt	nt
COc1ccccc1-c1cc(C(F)(F)F)nc(S(=O)(=O)CCCC(=O)N2CCOCC2)n1	14	-1	-16	25	47*	92	i
CCCC(=O)Nc1nn(C)c2nc3c(C)cccc3cc12	-8	-3	5	-1	7	nt	nt
O=C(C1=C[C@@H](c2ccccc2)C[C@@H](OCc2ccc(CO)cc2)O1)N1CCCCCCC1	-12	-1	7	-2	2	nt	nt
Cc1cccc(OCC(=O)Nc2ccc3c(c2)nc(CCN2CCN(C)CC2)n3C)c1	-2	-1	2	5	-1	112	i
CCOC(=O)C1=C(CSc2nc(-c3ccncc3)ccc2C#N)OC(N)=C(C#N)C1c1cccnc1 (centres undefined)	-5	1	18	-9	-13	nt	nt
COC(=O)c1ccccc1S(=O)(=O)N1CCC(C(=O)Nc2ccc(N3CCOCC3)cc2)CC1	3	1	1	1	12	nt	nt
Cc1cc(C[n+]2cc(Br)ccc2N)c2ncccc2c1	-2	2	-19	-4	6	nt	nt
COCCCNC(=O)c1cc(-c2cccnc2)nc2ccc(S(=O)(=O)N3CCCCCC3)cc12	-5	0	-21	4	17	94	i
CCOc1ccc(-c2cc(C(=O)NCCCn3ccnc3)c3cc(Br)ccc3n2)cc1	12	2	12	1	50*	67	i
c1nc(NCCN2CCOCC2)c2sc3nc(N4CCOCC4)c4c(c3c2n1)CCC4	3	-3	5	5	46*	57*	i
COc1ccccc1OCCCC(=O)Nc1nccs1	-7	0	4	14	76*	59	i
O=C(Nc1ccc2oc(-c3ccccc3F)nc2c1)c1ccc2c(c1)OCCO2	-6	4	21	-4	23	88	i
CCc1ccc(CN(C)C(=O)c2cc(COc3cncc(Cl)c3)on2)cc1	-3	0	4	-4	nt	106	i
O=C(Nc1ccc(-c2csc(Nc3cccc(C(F)(F)F)c3)n2)cc1)c1ccccc1	-29	2	17	23	4	nt	nt
CS(=O)(=O)c1ccc(C(=O)OCc2nnc(-c3ccccc3)o2)cc1[N+](=O)[O-]	15	-1	14	-11	85*	84	i
COc1ccccc1C(CCNCc1ccccc1)c1ccc(OC(C)C)cc1 (centres undefined)	2	9.0*	-17	11	25	111	i
C/C(=N/NS(C)(=O)=O)c1ccc2ccccc2c1	1	0	-4	1	0	nt	nt
COCCN(C(=O)CSCC(=O)Nc1cccc(C)c1)c1c(N)n(Cc2ccccc2)c(=O)[nH]c1=O	-11	-5	4	6	-6	nt	nt
COc1ccc(CSc2ccc(-c3nc4ccccn4c3NCc3ccccc3)cc2OC)cc1	2	0	5	28	75*	63	i

Screening data deposited in PubChem by several laboratories.
